Only some compounds are listed: those with a hit (about 1.9% of all), similar ones and a draw of the others.
TbMetRS inhib – blocks T. brucei methionyl-tRNA synthetase activity | purified T. brucei MetRS, ATP depletion, Kinase-Glo luminescence | actives 0.4% (n = 360,000) | inhibition, % at 11.9 µM;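 active = inhibition above a per-plate cutoff of the control wells' mean inhibition plus 3 SD, cut at about 5.5% in these data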
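Material: parasite MetRS enzyme / Replication: singlicate, one well per compound / Signal: luminescence of leftover ATP / Schedule: 2 h aminoacylation at 25 °C after 15 min preincubation / Medium: HEPES-MgCl2-KCl buffer plus DTT, spermine, BSA, pyrophosphatase / Doses: 11.9 µM single point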
DSG3 Ab inh – human desmoglein-3 autoantibody binding inhibition. P32926. actives 0.48% (n = 310,000). binding (percent of control), % at 10 µM. DSG3-coupled beads, scFv-anti-DSG3-GFP binding, flow cytometry; active compounds read low;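 active = binding more than 3 SD below its plate's average and above zero; inconclusive = below that plate limit but binding exactly zero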;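 note: hits lower antibody fragment binding to DSG3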
HCV core dimer – HCV core protein dimerization inhibition | TR-FRET GST/Flag-core106 dimerization, 1536-well | actives 0.33% (n = 300,000) | inhibition, % at 5 µM;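 active = inhibition above the mean of all tested compounds plus 3 SD, set per screening campaign, cut at about 45% in these data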
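System: GST/Flag-tagged HCV core106 proteins. Incubation: compound-protein-antibody incubation 4 h at 22.5 °C. Technique: HTRF with 340 nm excitation, 617/671 nm emission. Medium: KF-containing HEPES buffer, pH 7.45, DTT, CHAPS, BSA. Read-out: inhibition (%) from 671 over 617 nm ratio. Also added: Eu(K)-anti-GST 90 ng/mL plus XL665-anti-Flag 1 µg/mL.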
NadD inh – blocks S. aureus nicotinate mononucleotide adenylyltransferase. purified NadD enzyme, colorimetric absorbance read-out. inhibition, % at 20 µM. actives 0.78% (n = 360,000); in the data active = inhibition above about 26%
Rce1 inh – yeast Ras-converting enzyme inhibition; calls only; Q03530; yeast membranes, quenched prenylated peptide cleavage fluorescence; AID 2563; actives 0.27% (n = 290,000);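 active = fall in fluorescence gain of 50% or more versus controls, with final raw signal at or below 3038400; inconclusive = same 50% fall but final raw signal above 3038400; inactive = fall in fluorescence gain under 50%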
Target sequence (Q03530 whole entry, looked up): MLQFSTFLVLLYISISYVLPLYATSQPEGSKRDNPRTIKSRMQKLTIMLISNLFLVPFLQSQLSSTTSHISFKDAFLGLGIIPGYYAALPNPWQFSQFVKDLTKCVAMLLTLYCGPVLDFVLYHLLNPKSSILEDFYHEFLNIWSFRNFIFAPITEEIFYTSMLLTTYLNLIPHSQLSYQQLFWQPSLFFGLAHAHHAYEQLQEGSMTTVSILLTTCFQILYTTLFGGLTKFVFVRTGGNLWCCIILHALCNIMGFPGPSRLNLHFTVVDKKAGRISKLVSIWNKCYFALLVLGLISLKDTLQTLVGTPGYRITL
NadD inh conf – NadD (S. aureus) inhibition, single concentration confirmation; inhibition, % at 20 µM; shares compounds with NadD inh; purified S. aureus NadD, colorimetric enzyme assay; actives 13% (n = 2,000); in the data active = inhibition mostly above about 42%, no sharp cut-off; inactive = mostly below about 42%
Each line names hits and unclear results; the compound was inactive in the other large screens (follow-up assays come after a bar, where shown).

O=C1NC[C@H](Cc2ccc(O)cc2)N(C[C@@H]2CCCN2C[C@H](Cc2ccc(O)cc2)N2C[C@H](Cc3ccccc3)N(CC3CCCCC3)C(=O)C2=O)C1=O	NadD inh 33 (no result: DSG3 Ab inh, HCV core dimer, Rce1 inh) | NadD inh conf inactive
COc1ccc(OC)c(CNc2nc3ccccc3n2CCN2CCCCC2)c1	none
CC(CN1CCCCC1)OC(=O)c1cccc(F)c1 (configuration not stated)	none
CCCN(CC(=O)Nc1ccccc1C)C(=O)CCCOc1ccc(Br)cc1	none (no result: HCV core dimer, Rce1 inh)
COc1ccc(S(=O)(=O)N2CCC(N3CCN(Cc4ccccc4)CC3)CC2)cc1	none
O=C(CSc1nc2nc3c(cc2c(=O)n1-c1ccccc1)CCCC3)Nc1cccc2ccccc12	NadD inh 41 | NadD inh conf inactive
O=C(NNc1ccccc1)Nc1cc(Cl)ccc1Cl	none (no result: HCV core dimer, Rce1 inh)
CC(=O)c1cccc(S(=O)(=O)N2CCCC(c3nc4c(nnn4Cc4cccc(Cl)c4)c(=O)[nH]3)C2)c1 (configuration not stated)	NadD inh 45.7 (no result: Rce1 inh) | NadD inh conf inactive
Cc1ccc(NC(=O)Cn2c(=O)c(C)nc3ccccc32)cc1	none
CC1=NN(c2ccc(Cl)cc2)C(=O)C1C(c1ccccc1O)c1c(C)[nH]n(-c2ccc(Cl)cc2)c1=O (configuration not stated)	NadD inh 31.0 | NadD inh conf 51.9
Cc1ccccc1CC(=O)OCC(=O)Nc1ccc(C)c(S(=O)(=O)N2CCCCC2)c1	none (no result: HCV core dimer, Rce1 inh)
Cc1ccc(CNC(=O)c2cc3c(=O)n4ccccc4nc3n(Cc3ccco3)c2=N)cc1	NadD inh 40.5 | NadD inh conf inactive
COc1cccc(N(C(=O)c2ccco2)c2nc(-c3sc(NC(=O)c4ccco4)nc3C)cs2)c1	NadD inh 35.9 | NadD inh conf inactive
CCOC(=O)C1CCN(Cc2cc(=O)n3c(-c4ccccc4)csc3n2)CC1	none
COc1ccc(N2C(=O)/C(=C\c3ccco3)N=C2SCC(=O)NC(C)(C)C)cc1Cl	NadD inh 31 | NadD inh conf inactive
CCOC(=O)c1ccc(-n2c(O)c(/C=N/NC(=O)C3COc4ccccc4O3)c3ccccc3c2=O)cc1 (configuration not stated)	NadD inh 31.1 | NadD inh conf inactive
COc1ccc(/C=N/NC(=O)c2nc(-c3ccccc3)cc(-c3ccccc3)n2)cc1	NadD inh 39 | NadD inh conf inactive
COC(=O)c1ccc(Cn2nnc3c(=O)[nH]c(C4CCCN(S(=O)(=O)c5ccc(C)cc5)C4)nc32)cc1 (configuration not stated)	NadD inh 28.9 | NadD inh conf inactive
N=c1c(S(=O)(=O)c2ccc(Cl)cc2)cc2c(=O)n3ccccc3nc2n1C1CCCCC1	NadD inh 43.0 | NadD inh conf inactive
CCOc1ccc(CCN2C(=O)C(=O)N([C@@H](Cc3ccccc3)CN3CCC[C@@H]3CN3C(=O)C(=O)NC[C@@H]3Cc3ccc(O)cc3)C[C@@H]2Cc2ccccc2)cc1	none (no result: DSG3 Ab inh, HCV core dimer, Rce1 inh)
CC1=CC(=O)N(c2cccc3c(N4C(=O)C=C(C)C4=O)cccc23)C1=O	NadD inh 57.6 (no result: HCV core dimer, Rce1 inh) | NadD inh conf inactive
COc1ccc(/C=N/NC(=O)c2nc(-c3ccccc3)cc(-c3ccccc3)n2)cc1O	NadD inh 38 | NadD inh conf inactive
O=C(/C=C/N1CCOCC1)c1cc2ccccc2o1	none
COc1ccc(Cl)cc1S(=O)(=O)N1CCCC(C(=O)NCCc2ccccc2)C1 (configuration not stated)	none
O=C1CCCC2=C1C(c1ccncc1)c1c(nc(SCc3ccccc3Cl)[nH]c1=O)N2 (configuration not stated)	none (no result: Rce1 inh)
COc1cccc(C(=O)Nc2nnc(S(=O)(=O)N(C)Cc3ccc(F)cc3)s2)c1	NadD inh 29.9 (no result: DSG3 Ab inh) | NadD inh conf inactive
CCCC(C)C(=O)Nc1nc(C)c(-c2csc(Nc3cc(Cl)ccc3C)n2)s1 (configuration not stated)	NadD inh 28.5 | NadD inh conf inactive
O=C(NCCc1cccc(Cl)c1)c1ccc(Cl)c([N+](=O)[O-])c1	none
Cc1nc(NC(=O)c2ccco2)sc1-c1csc(Nc2ccc(Cl)cc2Cl)n1	NadD inh 52.7 | NadD inh conf inactive
